Experimental data as given in ChEMBL document CHEMBL2440059, “Antiproliferative, antiandrogenic and cytotoxic effects of novel caffeic acid derivatives in LNCaP human androgen-dependent prostate cancer cells” (Bioorg Med Chem, 2013).
pIC50: −log10 of the molar value. The source made the active and inactive calls. The calls are words filed in the database; no cut-off is given here.

These compounds were tested on LNCaP (assay: Antiproliferative activity against human LNCAP cells after 72 hrs in presence of DHT). Conditions: not given.
Assay type: functional, cell-based
Outline: (§1)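 LNCaP cells (fewer than 18 passages) were seeded at 25 × 10³ cells/well on electrode-microarray plates in phenol red-free medium with 10% stripped FBS. After 24 h they were exposed to compounds with or without 0.1 nM DHT, in 0.2% final DMSO. Proliferation was tracked as impedance in real time over 72 h. Duplicates, three experiments; doubling time was derived from the growth rate.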

Row | Structure (SMILES) | Activity
1 | O=C(/C=C/c1ccc(O)c(O)c1)OCCC1CCCCC1 | Dose-dependent effect
2 | O=C(/C=C/c1ccc(O)c(O)c1)OCc1ccccc1 [BENZYL CAFFEATE] | Dose-dependent effect
3 | O=C(/C=C/c1ccc(O)c(O)c1)OCCc1ccccc1 [CAFFEIC ACID PHENETHYL ESTER] | Dose-dependent effect
4 | CCCOC(=O)/C=C/c1ccc(O)c(O)c1 | Dose-dependent effect
5 | O=C(/C=C/c1ccc(O)c(O)c1)OCCc1cccc2ccccc12 | Dose-dependent effect
6 | O=C(/C=C/c1ccc(O)c(O)c1)OCCCc1ccccc1 | Dose-dependent effect
7 | O=C(/C=C/c1ccc(O)c(O)c1)OCCc1ccc(F)cc1 | Dose-dependent effect
8 | O=C(/C=C/c1ccc(O)c(O)c1)OCC(c1ccccc1)c1ccccc1 | Dose-dependent effect
9 | O=C(/C=C/c1ccc(O)c(O)c1)Oc1ccccc1 | Dose-dependent effect
10 | Cc1ccc(CCOC(=O)/C=C/c2ccc(O)c(O)c2)cc1 | Dose-dependent effect
11 | O=C(/C=C/c1ccc(O)c(O)c1)NCCc1ccccc1 [CAFFEIC ACID PHENETHYL AMIDE] | Dose-dependent effect

What follows are compounds tested on PC-3 (assay: Antiproliferative activity against human PC3 cells after 72 hrs by trypan blue assay). Conditions: PC-3, 72 h.
Assay type: cell-based

Row | Structure (SMILES) | pIC50
12 | O=C(/C=C/c1ccc(O)c(O)c1)OCCc1ccccc1 [CAFFEIC ACID PHENETHYL ESTER] | 4.29

What follows are compounds tested on LNCaP (assay: Antiproliferative activity against human LNCAP cells at 0.3 uM after 72 hrs in presence of DHT). Conditions: not given.
Assay type: functional, cell-based
Outline: as §1

Row | Structure (SMILES) | Activity
13 | O=C(/C=C/c1ccc(O)c(O)c1)OCCC1CCCCC1 | Active
14 | O=C(/C=C/c1ccc(O)c(O)c1)OCCc1ccccc1 [CAFFEIC ACID PHENETHYL ESTER] | Active

Each compound was assayed on Radical scavenging activity (assay: Antioxidant activity assessed as DPPH radical scavenging activity after 30 mins by spectrophotometry). Conditions: not given.
Assay type: functional
Outline: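 Ethanolic DPPH ([…], stock) was mixed 1:1 with increasing concentrations of compound in ethanol and held in the dark 30 min at room temperature. Absorbance was read at 520 nm, with control OD accepted within 0.350–0.360. Activity was taken as % inhibition of absorbance and IC50 came from a variable-slope sigmoidal fit. Triplicates, two independent experiments.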

Row | Structure (SMILES) | pIC50
15 | COC(=O)/C=C/c1ccc(O)c(O)c1 [METHYLCAFFEATE] | 4.67
16 | O=C(/C=C/c1ccc(O)c(O)c1)OCCC1CCCCC1 | 4.82
17 | O=C(/C=C/c1ccc(O)c(O)c1)OCc1ccccc1 [BENZYL CAFFEATE] | 4.82
18 | O=C(/C=C/c1ccc(O)c(O)c1)OCCc1ccccc1 [CAFFEIC ACID PHENETHYL ESTER] | 4.78
19 | COc1ccc(CCOC(=O)/C=C/c2ccc(O)c(O)c2)cc1 | 4.76
20 | CCCCOC(=O)/C=C/c1ccc(O)c(O)c1 [BUTYL CAFFEATE] | 4.90
21 | C=C(C)CCOC(=O)/C=C/c1ccc(O)c(O)c1 | 5.02
22 | CCCOC(=O)/C=C/c1ccc(O)c(O)c1 | 4.85
23 | O=C(/C=C/c1ccc(O)c(O)c1)OCCc1cccc2ccccc12 | 4.88
24 | CC(C)CCOC(=O)/C=C/c1ccc(O)c(O)c1 | 4.62
25 | O=C(O)/C=C/c1ccc(O)c(O)c1 [CAFFEIC ACID] | 4.82
26 | CCOC(=O)/C=C/c1ccc(O)c(O)c1 [ETHYL CAFFEATE] | 4.88
27 | O=C(/C=C/c1ccc(O)c(O)c1)OCCCc1ccccc1 | 4.92
28 | O=C(/C=C/c1ccc(O)c(O)c1)OCCc1ccc(F)cc1 | 4.89
29 | CC(C)OC(=O)/C=C/c1ccc(O)c(O)c1 | 4.89
30 | O=C(/C=C/c1ccc(O)c(O)c1)OCC(c1ccccc1)c1ccccc1 | 4.73
31 | O=C(/C=C/c1ccc(O)c(O)c1)Oc1ccccc1 | 4.90
32 | Cc1ccc(CCOC(=O)/C=C/c2ccc(O)c(O)c2)cc1 | 4.95
33 | O=C(/C=C/c1ccc(O)c(O)c1)NCCc1ccccc1 [CAFFEIC ACID PHENETHYL AMIDE] | 4.86

The compounds below were run on LNCaP (assay: Antiproliferative activity against human LNCAP cells at 1 to 10 uM after 72 hrs in presence of DHT). Conditions: not given.
Assay type: functional, cell-based
Outline: as §1

Row | Structure (SMILES) | Activity
34 | COC(=O)/C=C/c1ccc(O)c(O)c1 [METHYLCAFFEATE] | inactive
35 | COc1ccc(CCOC(=O)/C=C/c2ccc(O)c(O)c2)cc1 | inactive
36 | C=C(C)CCOC(=O)/C=C/c1ccc(O)c(O)c1 | inactive
37 | CCOC(=O)/C=C/c1ccc(O)c(O)c1 [ETHYL CAFFEATE] | inactive

What follows are compounds tested on LNCaP (assay: Reduction of androgen receptor protein expression in human LNCAP cell cytoplasm at > 10 uM after 24 hrs by chemoluminescence assay in presence of DHT). Conditions: not given.
Assay type: functional, cell-based
Outline: (§2)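 Near-confluent LNCaP cells were switched to steroid-free medium for 24 h, then exposed 24 h to compounds with or without 10 nM DHT. Nuclear and cytoplasmic fractions were extracted and assayed by BCA. Protein (40 μg) was run on SDS-PAGE, blotted to PVDF, and probed overnight at 4 °C with anti-AR, then with an HRP anti-rabbit secondary. Duplicates, three experiments.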

Row | Structure (SMILES) | Activity
38 | O=C(/C=C/c1ccc(O)c(O)c1)OCCC1CCCCC1 | Active
39 | O=C(/C=C/c1ccc(O)c(O)c1)OCCc1ccccc1 [CAFFEIC ACID PHENETHYL ESTER] | Active

The compounds below were run on LNCaP (assay: Cytotoxicity against human LNCAP cells at 1 uM after 24 hrs by WST-1 assay). Conditions: not given.
Assay type: functional, cell-based
Outline: (§3)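 LNCaP cells were acclimatised 24 h in complete medium, after which the medium was refreshed. Compounds were added from DMSO (0.1% final, 0.1% DMSO controls) over 0.1–100 μM for a 24 h exposure. Quadruplicate wells, three experiments. IC50 came from a variable-slope sigmoidal concentration–response fit.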

Row | Structure (SMILES) | Activity
40 | O=C(O)/C=C/c1ccc(O)c(O)c1 [CAFFEIC ACID] | inactive

What follows are compounds tested on LNCaP (assay: Induction of androgen receptor protein expression in human LNCAP cell nucleus at 1 to 30 uM after 24 hrs by chemoluminescence assay in presence of DHT relative to control). Conditions: not given.
Assay type: functional
Outline: as §2

Row | Structure (SMILES) | fold change (FC)
41 | O=C(/C=C/c1ccc(O)c(O)c1)OCCC1CCCCC1 | 5
42 | O=C(/C=C/c1ccc(O)c(O)c1)OCCc1ccccc1 [CAFFEIC ACID PHENETHYL ESTER] | 5

The compounds below were run on LNCaP (assay: Cytotoxicity against human LNCAP cells assessed as reduction in cell viability at 100 uM after 24 hrs by WST-1 assay). Conditions: not given.
Assay type: functional
Outline: as §3

Row | Structure (SMILES) | inhibition at 100 µM [%]
43 | O=C(/C=C/c1ccc(O)c(O)c1)OCCC1CCCCC1 | > 95
44 | C=C(C)CCOC(=O)/C=C/c1ccc(O)c(O)c1 | > 80
45 | O=C(/C=C/c1ccc(O)c(O)c1)OCCc1cccc2ccccc12 | > 80
46 | O=C(/C=C/c1ccc(O)c(O)c1)OCCCc1ccccc1 | > 80
47 | O=C(/C=C/c1ccc(O)c(O)c1)OCCc1ccc(F)cc1 | > 80
48 | O=C(/C=C/c1ccc(O)c(O)c1)OCC(c1ccccc1)c1ccccc1 | > 80
49 | Cc1ccc(CCOC(=O)/C=C/c2ccc(O)c(O)c2)cc1 | > 80

The compounds below were run on LNCaP (assay: Induction of androgen receptor protein expression in human LNCAP cell nucleus at 1 to 30 uM after 24 hrs by chemoluminescence assay in presence of DHT relative to cytoplasm). Conditions: not given.
Assay type: functional
Outline: as §2

Row | Structure (SMILES) | fold change (FC)
50 | O=C(/C=C/c1ccc(O)c(O)c1)OCCC1CCCCC1 | 5
51 | O=C(/C=C/c1ccc(O)c(O)c1)OCCc1ccccc1 [CAFFEIC ACID PHENETHYL ESTER] | 5

The compounds below were run on LNCaP (assay: Induction of androgen receptor protein expression in human LNCAP cell nucleus at > 10 uM after 24 hrs by chemoluminescence assay in presence of DHT). Conditions: not given.
Assay type: functional, cell-based
Outline: as §2

Row | Structure (SMILES) | Activity
52 | O=C(/C=C/c1ccc(O)c(O)c1)OCCC1CCCCC1 | Active
53 | O=C(/C=C/c1ccc(O)c(O)c1)OCCc1ccccc1 [CAFFEIC ACID PHENETHYL ESTER] | Active

These compounds were tested on LNCaP (assay: Cytotoxicity against human LNCAP cells assessed as reduction in cell viability after 24 hrs by WST-1 assay). Conditions: not given.

Row | Structure (SMILES) | pIC50
54 | COC(=O)/C=C/c1ccc(O)c(O)c1 [METHYLCAFFEATE] | < 4.00
55 | O=C(/C=C/c1ccc(O)c(O)c1)OCCC1CCCCC1 | 5.17
56 | O=C(/C=C/c1ccc(O)c(O)c1)OCc1ccccc1 [BENZYL CAFFEATE] | 4.34
57 | O=C(/C=C/c1ccc(O)c(O)c1)OCCc1ccccc1 [CAFFEIC ACID PHENETHYL ESTER] | 4.47
58 | COc1ccc(CCOC(=O)/C=C/c2ccc(O)c(O)c2)cc1 | 4.33
59 | CCCCOC(=O)/C=C/c1ccc(O)c(O)c1 [BUTYL CAFFEATE] | 4.34
60 | C=C(C)CCOC(=O)/C=C/c1ccc(O)c(O)c1 | 4.69
61 | CCCOC(=O)/C=C/c1ccc(O)c(O)c1 | 4.22
62 | O=C(/C=C/c1ccc(O)c(O)c1)OCCc1cccc2ccccc12 | 5.03
63 | CC(C)CCOC(=O)/C=C/c1ccc(O)c(O)c1 | 4.34
64 | O=C(O)/C=C/c1ccc(O)c(O)c1 [CAFFEIC ACID] | < 4.00
65 | CCOC(=O)/C=C/c1ccc(O)c(O)c1 [ETHYL CAFFEATE] | < 4.00
66 | O=C(/C=C/c1ccc(O)c(O)c1)OCCCc1ccccc1 | 4.58
67 | O=C(/C=C/c1ccc(O)c(O)c1)OCCc1ccc(F)cc1 | 4.68
68 | CC(C)OC(=O)/C=C/c1ccc(O)c(O)c1 | 4.28
69 | O=C(/C=C/c1ccc(O)c(O)c1)OCC(c1ccccc1)c1ccccc1 | 4.68
70 | O=C(/C=C/c1ccc(O)c(O)c1)Oc1ccccc1 | 4.18
71 | Cc1ccc(CCOC(=O)/C=C/c2ccc(O)c(O)c2)cc1 | 4.85
72 | O=C(/C=C/c1ccc(O)c(O)c1)NCCc1ccccc1 [CAFFEIC ACID PHENETHYL AMIDE] | < 4.00

These compounds were tested on LNCaP (assay: Antiandrogenic activity in human LNCAP cells assessed as reduction in DHT-stimulated PSA release after 24 hrs by ELISA). Conditions: not given.

Row | Structure (SMILES) | pIC50
73 | O=C(/C=C/c1ccc(O)c(O)c1)OCCC1CCCCC1 | 5.70
74 | O=C(/C=C/c1ccc(O)c(O)c1)OCCc1ccccc1 [CAFFEIC ACID PHENETHYL ESTER] | 5.21

These compounds were tested on LNCaP (assay: Antiproliferative activity against human LNCAP cells at 10 uM after 72 hrs in presence of DHT). Conditions: not given.
Assay type: functional, cell-based
Outline: as §1

Row | Structure (SMILES) | Activity
75 | O=C(/C=C/c1ccc(O)c(O)c1)OCCC1CCCCC1 | Active
76 | O=C(/C=C/c1ccc(O)c(O)c1)OCCc1cccc2ccccc12 | Active
77 | O=C(/C=C/c1ccc(O)c(O)c1)OCC(c1ccccc1)c1ccccc1 | Active
